Experimental data published in ChEMBL document CHEMBL4145595, “Discovery of MK-8282 as a Potent G-Protein-Coupled Receptor 119 Agonist for the Treatment of Type 2 Diabetes” (ACS Med Chem Lett, 2018).
Converted amounts (≈) assume the structure as drawn. The source made the active and inactive calls. No cut-off for these calls is given here.

What was measured:
[1] = molecular target: T1, Glucose-dependent insulinotropic receptor (Homo sapiens) (UniProt Q8TDV5); experiment: (§1) Agonist activity at human GPR119 expressed in HEK293 cells assessed as increase in cAMP level after 30 mins by LANCE assay; assay type: functional, cell-based
T1 sequence (whole entry): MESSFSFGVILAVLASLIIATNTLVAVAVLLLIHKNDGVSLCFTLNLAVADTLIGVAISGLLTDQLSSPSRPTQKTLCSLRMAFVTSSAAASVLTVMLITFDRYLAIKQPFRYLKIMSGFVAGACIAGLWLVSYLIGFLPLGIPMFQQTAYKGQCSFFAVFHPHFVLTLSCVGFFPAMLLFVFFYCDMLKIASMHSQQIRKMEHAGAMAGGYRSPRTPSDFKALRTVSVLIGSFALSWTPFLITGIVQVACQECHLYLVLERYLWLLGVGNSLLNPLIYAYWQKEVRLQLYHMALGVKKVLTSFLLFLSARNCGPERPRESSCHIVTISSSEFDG

[2] = molecular target: T2, Glucose-dependent insulinotropic receptor (Homo sapiens, UniProt Q8TDV5); experiment: as §1; assay type: functional, cell-based
T2 sequence (Q8TDV5 whole entry): T1 sequence (whole entry)

[3] = molecular target: T3, Glucose-dependent insulinotropic receptor (Mus musculus) (UniProt Q7TQP3); experiment: (§2) Agonist activity at mouse GPR119 assessed as increase in cAMP level; assay type: functional
T3 sequence (whole entry): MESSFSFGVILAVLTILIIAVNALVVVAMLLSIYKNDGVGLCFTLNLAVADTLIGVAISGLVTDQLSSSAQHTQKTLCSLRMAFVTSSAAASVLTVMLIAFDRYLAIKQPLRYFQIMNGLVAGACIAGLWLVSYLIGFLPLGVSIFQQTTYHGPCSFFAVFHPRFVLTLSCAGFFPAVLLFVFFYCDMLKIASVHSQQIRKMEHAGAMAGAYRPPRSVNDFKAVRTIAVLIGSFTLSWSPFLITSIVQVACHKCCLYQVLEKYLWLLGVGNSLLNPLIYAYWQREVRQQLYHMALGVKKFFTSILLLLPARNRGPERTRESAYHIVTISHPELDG

[4] = molecular target: T4, Glucose-dependent insulinotropic receptor (Mus musculus, UniProt Q7TQP3); experiment: as §2; assay type: functional
T4 sequence (Q7TQP3 whole entry): T3 sequence (whole entry)

Mus musculus [5] = experiment: Glucose lowering effect in C57Bl/6NCrl mouse assessed as reduction in glucose level at 3 mg/kg, po administered via gavage pretreated for 30 mins followed by glucose-challenge measured after 20 mins by OGTT relative to control; assay type: functional; parameters: scale not given: the % may be the effect or the level left
How it was run: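 Overnight-fasted mice got compound or vehicle orally at 3 to 10 mg/kg. Glucose (3 g/kg po) was given 30 min post-dose. Blood glucose was read by hand-held glucometer before dosing, before glucose and 20 min after glucose. Glucose lowering (%) = [(1 − 20 min glucose of treated / 20 min glucose of vehicle) × 100].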

[6] = Protein binding in human plasma at 10 uM; assay type: ADME, cell-free; conditions: read-out: PPB (converted)
[7] = Protein binding in mouse plasma at 10 uM; assay type: ADME, cell-free; conditions: read-out: PPB (converted)
[8] = Solubility of the compound at pH 7.4; assay type: physicochemical; conditions: buffer
Mus musculus [9] = experiment: Antidiabetic activity in C57Bl/6NCrl mouse assessed as increase in plasma GLP1 (7 to 36) amide levels at 3 mg/kg, po administered via gavage pretreated followed by glucose-challenge measured after 10 mins; assay type: functional, organism-based
Rattus norvegicus = experiment: Antidiabetic activity in Sprague-Dawley rat assessed as reduction in glucose excursion at 1 mg/kg, po pretreated followed by glucose challenge measured after 10 to 30 mins by OGTT; assay type: functional, organism-based
How it was run: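 Sprague-Dawley rats underwent an oral glucose tolerance test with glucose excursion measured. Sitagliptin was dosed at 1 mpk and agonist at 3 mpk, alone or co-administered.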

| Compound | %max [1] [%] | EC50 [2] [nM] | %max [3] [%] | EC50 [4] [nM] | fraction unbound at 10 µM [6] | fraction unbound at 10 µM [7] | solubility [8] [µM] | Activity (Mus musculus [5]) | Activity (Mus musculus [9]) | Activity (Rattus norvegicus) |
| --- | --- | --- | --- | --- | --- | --- | --- | --- | --- | --- |
| CC1(OC(=O)N2CC3COCC(C2)C3Oc2ncnc(Nc3ccc(F)cc3F)c2F)CC1 (stereo unspecified) | 94 | 15 | 73 | 44 | – | – | – | 27% | – | – |
| CC1(OC(=O)N2CC3COCC(C2)C3Oc2ncnc(Nc3cccnc3Cl)c2F)CC1 (stereo unspecified) | 63 | 17 | 84 | 58 | – | – | – | 26% | – | – |
| COc1c(Nc2ccc(S(C)(=O)=O)cc2F)ncnc1OC1C[C@@H]2COC[C@@H](C1)N2C(=O)OC1(C)CC1 (stereo partly specified) | 73 | 97 | 79 | 0.427 | 0.145 | 0.081 | 17 (≈ 9.12 µg/mL) | – | – | – |
| CC1(OC(=O)N2CC3COCC(C2)C3Oc2ncnc(Nc3ccc(-n4cncn4)cc3F)c2F)CC1 (stereo unspecified) | 73 | 19 | 83 | 278 | – | – | – | 27% | – | – |
| CC1(OC(=O)N2CC3COCC(C2)C3Oc2ncnc(Oc3ccccc3F)c2F)CC1 (stereo unspecified) | 114 | 26 | 136 | 75 | – | – | – | 20% | – | – |
| CC1(OC(=O)N2C[C@H]3COC[C@@H](C2)[C@@H]3Oc2ncnc(Nc3ccccc3F)c2F)CC1 | 78 | 6 | 76 | 25 | – | – | – | 21% | – | – |
| CC1(OC(=O)N2C[C@H]3COC[C@@H](C2)[C@@H]3Oc2ncnc(Nc3c(F)cccc3F)c2F)CC1 | 78 | 13 | 108 | 113 | – | – | – | 31% | – | – |
| N[C@@H](CC(=O)N1CCn2c(nnc2C(F)(F)F)C1)Cc1cc(F)c(F)cc1F | – | – | – | – | – | – | – | – | Active | Active |
| N#Cc1ccc(Oc2ncnc(OC3C4COCC3CN(c3ncc(F)cn3)C4)c2C2CC2)c(Cl)c1 (stereo unspecified) | 56 | 212 | 100 | 248 | – | – | – | – | – | – |
| COCC1(OC(=O)N2CC3COCC(C2)C3Oc2ncnc(Nc3ccc(C#N)cc3F)c2F)CC1 (stereo unspecified) | 62 | 49 | 70 | 312 | – | – | – | – | – | – |

Now from value to molecule, other results behind:

| %max [1] [%] | EC50 [2] [nM] | %max [3] [%] | EC50 [4] [nM] | fraction unbound at 10 µM [6] | fraction unbound at 10 µM [7] | solubility [8] [µM] | Compound | Activity (Mus musculus [5]) | Activity (Mus musculus [9]) | Activity (Rattus norvegicus) |
| --- | --- | --- | --- | --- | --- | --- | --- | --- | --- | --- |
| 41 | 188 | 46 | 516 | – | – | – | CC1(COC(=O)N2CC3COCC(C2)C3Oc2ncnc(Nc3ccc(C#N)cc3Cl)c2F)COC1 (stereo unspecified) | – | – | – |
| 59 | 10 | 88 | 60 | – | – | – | CC1(OC(=O)N2CC3COCC(C2)C3Oc2ncnc(Nc3ccc(C#N)cc3Cl)c2F)CCC1 (stereo unspecified) | – | – | – |
| 81 | 2.6 | 44 | 21 | – | – | – | CC(C)COC(=O)N1[C@H]2CC[C@H]1CC(Oc1ncnc(Nc3ccc(C#N)cc3Cl)c1F)C2 (stereo partly specified) | inactive | – | – |
| 79 | 3.5 | 42 | 67 | – | – | – | CC1(OC(=O)N2[C@H]3CC[C@H]2CC(Oc2ncnc(Nc4ccc(C#N)cc4Cl)c2F)C3)CC1 (stereo partly specified) | 17% | – | – |
| 51 | 10 | 60 | 60 | – | – | – | N#Cc1ccc(Nc2ncnc(OC3C4COCC3CN(C(=O)OC3CCC3)C4)c2F)c(Cl)c1 (stereo unspecified) | – | – | – |
| 89 | 6 | 90 | 43 | – | – | – | CCC1(OC(=O)N2CC3COCC(C2)C3Oc2ncnc(Nc3ccc(C#N)cc3F)c2F)CC1 (stereo unspecified) | – | – | – |
| – | – | – | – | 0.001 | 0.007 | 0.17 (≈ 0.0806 µg/mL) | Cc1c(Nc2ccc(C#N)cc2Cl)ncnc1OC1C[C@@H]2CC[C@@H](C1)N2S(=O)(=O)C1CC1 (stereo partly specified) | – | – | – |
| 87 | 8 | 29 | 46 | – | – | – | CC(C)OC(=O)N1[C@H]2CC[C@H]1CC(Oc1ncnc(Nc3ccc(C#N)cc3Cl)c1F)C2 (stereo partly specified) | inactive | – | – |
| 77 | 5.1 | 18 | 42 | – | – | – | CC1(OC(=O)N2[C@H]3CC[C@H]2CC(Oc2ncnc(Nc4ccc(C#N)cc4Cl)c2F)C3)CCC1 (stereo partly specified) | inactive | – | – |
